From ChEMBL document CHEMBL4330087, “Synthesis, antimicrobial activity, attenuation of aminoglycoside resistance in MRSA, and ribosomal A-site binding of pyrene-neomycin conjugates” (Eur J Med Chem, 2019)
In brackets after ≈: the same amount, converted by molar mass. Activity calls are given as the source filed them. The calls are words filed in the database; no cut-off is given here.

Legend:
Ribosomal RNA A-site [1] = assay: Displacement of F-NEO from human cytosolic rRNA-A site after 10 to 20 mins by fluorescence assay; assay type: nucleic-acid assay
How it was run: (§1)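 A 100 nM F-NEO:A-site RNA complex in 10 mM HEPES, 50 mM NaCl, 0.04 mM EDTA, pH 7.0 was titrated with 2-fold dilutions of ligand from 20 to 0.009 μM, or from 60 or 40 μM for weaker ligands. Incubated 10-20 min at room temperature, fluorescence read at ex 485/em 525 nm. IC50 from dose-response curve fit.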

Staphylococcus aureus [2] = assay: Antibacterial activity against NEO-sensitive Staphylococcus aureus harboring NorA mutant at 6.25 uM after 15 to 20 hrs by CLSI protocol based microdilution assay relative to control; assay type: functional
How it was run: (§2)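 Exponential-phase cultures were exposed to 6.25 μM compound in duplicate with neomycin as reference, at 37 °C in a humidified incubator for 15-20 h. Broth and culture controls received sterile water with 1% DMSO. Percent growth inhibition was calculated against the growth and background controls.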

Pseudomonas aeruginosa = assay: Antibacterial activity against NEO-resistant Pseudomonas aeruginosa 27853 at 6.25 uM after 15 to 20 hrs by CLSI protocol based microdilution assay relative to control; assay type: functional; how it was run: as §2
[3] = tested on: Mycolicibacterium smegmatis; assay: Antibacterial activity against NEO-sensitive Mycobacterium smegmatis at 6.25 uM after 15 to 20 hrs by CLSI protocol based microdilution assay relative to control; assay type: functional
How it was run: (§3)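 Single-concentration screen at 6.25 μM against exponential-phase cultures, in duplicate, with NEO as reference. Enterococcus was grown in BHI broth, M. smegmatis in TS broth with 0.05% Tween 80, and all other strains in TS broth. The 1% DMSO water vehicle was added to broth (background) and culture (growth control). Incubation was 37 °C, humidified, 15-20 h. Result is percent growth inhibition.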

[4] = Inhibition of Eis (unknown origin)
Streptococcus pyogenes = assay: Antibacterial activity against NEO-resistant Streptococcus pyogenes C203 at 6.25 uM after 15 to 20 hrs by CLSI protocol based microdilution assay relative to control; assay type: functional; how it was run: as §2
[5] = Inhibition of AAC(6')-1e (unknown origin)
[6] = Inhibition of AAC(2')-1c (unknown origin)
Staphylococcus aureus [7] = assay: Antibacterial activity against methicillin-resistant Staphylococcus aureus SU-5 at 6.25 uM after 15 to 20 hrs by CLSI protocol based microdilution assay relative to control; assay type: functional; how it was run: as §2
Staphylococcus aureus [8] = assay: Antibacterial activity against NEO-sensitive Staphylococcus aureus 25923 at 6.25 uM after 15 to 20 hrs by CLSI protocol based microdilution assay relative to control; assay type: functional; how it was run: as §3
Homo sapiens [9] = species on record: Homo sapiens; assay: Displacement of F-NEO from human mitochondrial rRNA-A site C1410U mutant after 10 to 20 mins by fluorescence assay relative to NEO; design: concentration or dose not given beside the values
How it was run: (§4)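 100 nM F-NEO:A-site complex in 10 mM HEPES, 50 mM NaCl, 0.04 mM EDTA, pH 7.0, mixed with ligand and incubated 10-20 min at room temperature. Fluorescence read at ex 485/em 525 nm, in duplicate. Percent binding was computed from the intensities of ligand-treated complex, complex without ligand, and complex with neomycin.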

Enterococcus faecium = assay: Antibacterial activity against NEO-intermediate sensitive Enterococcus faecium BM4105-RF at 6.25 uM after 15 to 20 hrs by CLSI protocol based microdilution assay relative to control; assay type: functional; how it was run: as §3
Klebsiella oxytoca = assay: Antibacterial activity against NEO-sensitive Klebsiella oxytoca HM-625 at 6.25 uM after 15 to 20 hrs by CLSI protocol based microdilution assay relative to control; assay type: functional; how it was run: as §3
Staphylococcus aureus [10] = assay: Antibacterial activity against methicillin-resistant Staphylococcus aureus A960649 at 6.25 uM after 15 to 20 hrs by CLSI protocol based microdilution assay relative to control; assay type: functional; how it was run: as §2
Acinetobacter baumannii = assay: Antibacterial activity against NEO-sensitive Acinetobacter baumannii ATCC 19606 at 6.25 uM after 15 to 20 hrs by CLSI protocol based microdilution assay relative to control; assay type: functional, ATCC 19606 = CIP 70.34 = JCM 6841; how it was run: as §3
Staphylococcus aureus [11] = assay: Antibacterial activity against NEO-sensitive Staphylococcus aureus C1 after 15 to 20 hrs by CLSI protocol based microdilution assay; assay type: functional
How it was run: (§5)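 CLSI broth microdilution MIC in triplicate on exponential-phase cells, ~3×10^5 cells per mL in cation-adjusted Mueller-Hinton broth. Compound was added from 10× stocks in 10% DMSO as serial 2-fold dilutions, final 50 to 0.78 μM. Plates were incubated at 37 °C, humidified, 15-20 h. Growth was read as absorbance at 595 nm, and percent inhibition was averaged over triplicates.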

Klebsiella pneumoniae = assay: Antibacterial activity against Klebsiella pneumoniae NR-151410 at 6.25 uM after 15 to 20 hrs by CLSI protocol based microdilution assay relative to control; assay type: functional; how it was run: as §3
Staphylococcus aureus [12] = assay: Antibacterial activity against methicillin-resistant Staphylococcus aureus M0602 at 6.25 uM after 15 to 20 hrs by CLSI protocol based microdilution assay relative to control; assay type: functional; how it was run: as §2
Listeria monocytogenes = assay: Antibacterial activity against NEO-sensitive Listeria monocytogenes ATCC 19115 at 6.25 uM after 15 to 20 hrs by CLSI protocol based microdilution assay relative to control; assay type: functional; how it was run: as §3
Enterococcus faecalis = assay: Antibacterial activity against NEO-intermediate sensitive Enterococcus faecalis ATCC 29212 at 6.25 uM after 15 to 20 hrs by CLSI protocol based microdilution assay relative to control; assay type: functional; how it was run: as §3
Staphylococcus aureus [13] = assay: Antibacterial activity against NEO-sensitive Staphylococcus aureus C2 after 15 to 20 hrs by CLSI protocol based microdilution assay; assay type: functional; how it was run: as §5
Staphylococcus aureus [14] = assay: Antibacterial activity against methicillin-resistant Staphylococcus aureus 33591 at 6.25 uM after 15 to 20 hrs by CLSI protocol based microdilution assay relative to control; assay type: functional; how it was run: as §2
Escherichia coli [15] = assay: Antibacterial activity against multidrug-resistant Escherichia coli H4H at 6.25 uM after 15 to 20 hrs by CLSI protocol based microdilution assay relative to control; assay type: functional; how it was run: as §2
[16] = Inhibition of AAC(3)-4 (unknown origin)
Escherichia coli [17] = assay: Antibacterial activity against NEO-sensitive Escherichia coli harboring TolC mutant at 6.25 uM after 15 to 20 hrs by CLSI protocol based microdilution assay relative to control; assay type: functional; how it was run: as §2
Ribosomal RNA A-site [18] = assay: Displacement of F-NEO from Escherichia coli rRNA-A site after 10 to 20 mins by fluorescence assay relative to NEO; assay type: nucleic-acid assay; design: concentration or dose not given beside the values; how it was run: as §4
[19] = Antibacterial activity against NEO-sensitive Enterobacter cloacae 13047 at 6.25 uM after 15 to 20 hrs by CLSI protocol based microdilution assay relative to control; assay type: functional, Enterobacter cloacae subsp. cloacae, ATCC 13047; how it was run: as §3
Staphylococcus aureus [20] = assay: Antibacterial activity against NEO-sensitive Staphylococcus aureus NRS77 after 15 to 20 hrs by CLSI protocol based microdilution assay; assay type: functional; how it was run: as §5
Bacillus anthracis = assay: Antibacterial activity against NEO-sensitive Bacillus anthracis BA852 at 6.25 uM after 15 to 20 hrs by CLSI protocol based microdilution assay relative to control; assay type: functional; how it was run: as §2
Ribosomal RNA A-site [21] = assay: Displacement of F-NEO from human cytosolic rRNA-A site after 10 to 20 mins by fluorescence assay relative to NEO; assay type: nucleic-acid assay; design: concentration or dose not given beside the values; how it was run: as §4
Homo sapiens [22] = species on record: Homo sapiens; assay: Displacement of F-NEO from human mitochondrial rRNA-A site A1490G mutant after 10 to 20 mins by fluorescence assay relative to NEO; how it was run: as §4
Escherichia coli [23] = assay: Antibacterial activity against NEO-sensitive Escherichia coli ATCC 25922 at 6.25 uM after 15 to 20 hrs by CLSI protocol based microdilution assay relative to control; assay type: functional; how it was run: as §3
Ribosomal RNA A-site [24] = assay: Displacement of F-NEO from human mitochondrial rRNA-A site after 10 to 20 mins by fluorescence assay relative to NEO; assay type: nucleic-acid assay; design: concentration or dose not given beside the values; how it was run: as §4
Ribosomal RNA A-site [25] = assay: Displacement of F-NEO from human mitochondrial rRNA-A site after 10 to 20 mins by fluorescence assay; assay type: nucleic-acid assay; how it was run: as §1
[26] = Inhibition of APH(3')-1a (unknown origin)
[27] = Inhibition of APH(2\")-1a (unknown origin)
Staphylococcus aureus [28] = assay: Antibacterial activity against NEO-sensitive Staphylococcus aureus 6538 after 15 to 20 hrs by CLSI protocol based microdilution assay; assay type: functional; how it was run: as §5
Ribosomal RNA A-site [29] = assay: Displacement of F-NEO from Escherichia coli rRNA-A site after 10 to 20 mins by fluorescence assay; assay type: nucleic-acid assay; how it was run: as §1
[30] = Displacement of F-NEO from human mitochondrial rRNA-A site C1410U mutant after 10 to 20 mins by fluorescence assay; how it was run: as §1
[31] = tested on: Staphylococcus epidermidis; assay: Antibacterial activity against NEO-sensitive Staphylococcus epidermidis 12384 at 6.25 uM after 15 to 20 hrs by CLSI protocol based microdilution assay relative to control; assay type: functional; how it was run: as §3
Ribosomal RNA A-site [32] = assay: Binding affinity to rRNA-A site in human MDA-MB-231 cells assessed as inhibition of protein translation; assay type: cell-based

Structure (SMILES): NC[C@@H]1O[C@H](O[C@H]2[C@@H](O)[C@H](O[C@@H]3[C@@H](O)[C@H](N)C[C@H](N)[C@H]3O[C@H]3O[C@H](CN)[C@@H](O)[C@H](O)[C@H]3N)O[C@@H]2CNC(=O)CCc2ccc3ccc4cccc5ccc2c3c45)[C@H](N)[C@@H](O)[C@@H]1O
- IC50 (Ribosomal RNA A-site [1]): 447 nM
- Activity (Staphylococcus aureus [2]): inactive
- Activity (Pseudomonas aeruginosa): 14%
- Activity [3]: 35%
- inhibition [4]: Active
- Activity (Streptococcus pyogenes): inactive
- inhibition [5]: Active
- inhibition [6]: Active
- Activity (Staphylococcus aureus [7]): inactive
- Activity (Staphylococcus aureus [8]): 15%
- inhibition (Homo sapiens [9]): 65%
- Activity (Enterococcus faecium): 0%
- Activity (Klebsiella oxytoca): 5%
- Activity (Staphylococcus aureus [10]): 16%
- Activity (Acinetobacter baumannii): 10%
- MIC (Staphylococcus aureus [11]): 25 µM (≈ 21.7 µg/mL)
- Activity (Klebsiella pneumoniae): 13%
- Activity (Staphylococcus aureus [12]): inactive
- Activity (Listeria monocytogenes): inactive
- Activity (Enterococcus faecalis): 6%
- MIC (Staphylococcus aureus [13]): 25 µM (≈ 21.7 µg/mL)
- Activity (Staphylococcus aureus [14]): 14%
- Activity (Escherichia coli [15]): inactive
- inhibition [16]: Active
- Activity (Escherichia coli [17]): inactive
- inhibition (Ribosomal RNA A-site [18]): 33%
- Activity [19]: 0%
- MIC (Staphylococcus aureus [20]): > 25 µM
- Activity (Bacillus anthracis): inactive
- inhibition (Ribosomal RNA A-site [21]): 39%
- inhibition (Homo sapiens [22]): 22%
- Activity (Escherichia coli [23]): 0%
- inhibition (Ribosomal RNA A-site [24]): 47%
- IC50 (Ribosomal RNA A-site [25]): 373 nM
- inhibition [26]: Active
- inhibition [27]: Active
- MIC (Staphylococcus aureus [28]): 12.5 µM (≈ 10.9 µg/mL)
- IC50 (Ribosomal RNA A-site [29]): 310 nM
- IC50 [30]: 332 nM
- Activity [31]: 10%

Structure (SMILES): CC/C(=C(\c1ccccc1)c1ccc(OCCN(C)C)cc1)c1ccccc1 [TAMOXIFEN]
- IC50 (Ribosomal RNA A-site [32]): 18100 nM
